Bioassay records from PubChem BioAssay.
PfM18AAP inh = PfM18AAP inhibitors, malaria aminopeptidase, primary screen, biochemical, QFRET, recombinant enzyme | M18 aspartyl aminopeptidase (Plasmodium falciparum 3D7) | H-Glu-NHMec fluorogenic cleavage | inhibition, % at 7.35 µM | actives 1.2% (n = 290,000) | AID 1822, 2009;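 active means inhibition above the campaign mean inhibition over all tested compounds plus 3 SD, cut at about 28% in these data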
VIM-2 inh = VIM-2 metallo-beta-lactamase inhibitors, primary screen, biochemical, epi-absorbance readout, Pseudomonas aeruginosa enzyme | purified VIM-2, nitrocefin hydrolysis, epi-absorbance fluorescence | inhibition, % at 5.6 µM | actives 0.89% (n = 290,000);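 active means inhibition above the mean of all tested compounds plus 3 SD, cutoff set per screening run, cut at about 7.5% in these data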;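 further: red hydrolysis product quenches plate fluorescence so inhibitors raise well fluorescence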
sPLA2-III inh = human group III sPLA2 inhibitors, primary screen, biochemical, QFRET, BODIPY PC-A2 liposome substrate; actives 0.56% (n = 370,000); Group 3 secretory phospholipase A2 (Homo sapiens), Q9NZ20; inhibition, % at 12.2 µM; QFRET BODIPY PC-A2 liposome hydrolysis, fluorescence;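 active means inhibition above mean plus 3 SD of compounds lying within the high and low control bounds, cut at about 19% in these data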
IMP-1 inh-1 = IMP-1 metallo-beta-lactamase inhibitors, primary screen, biochemical, epi-absorbance readout, Pseudomonas aeruginosa enzyme; actives 0.45% (n = 290,000); purified IMP-1, nitrocefin hydrolysis, epi-absorbance fluorescence; AID 1556, 2009; metallo-beta-lactamase IMP-1 (Pseudomonas aeruginosa); inhibition, % at 5.6 µM;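 active means inhibition above the mean plus 3 SD of all compounds in the same screening run, cut at about 4.5% in these data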
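System: purified recombinant IMP-1 beta-lactamase. Medium: Zinc- and detergent-supplemented HEPES buffer, pH 7.1. Compound: one 5.6 µM dose […]. Schedule: 15 min preincubation plus 25 min reaction at 25 °C. Technique: Epi-absorbance fluorescence, 480 nm excitation, 530 nm emission.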
IMP-1 inh-2 = IMP-1 metallo-beta-lactamase inhibitors, confirmation, selectivity assay for selective VIM-2 inhibitor project, biochemical, epi-absorbance readout, triplicate; shares compounds with VIM-2 inh; purified IMP-1, nitrocefin hydrolysis, epi-absorbance fluorescence; inhibition, % at 5.6 µM; 1,300 tested, under 10 active; AID 1856, 2009; call rule not given here
VIM-2 FRET ctr = VIM-2 inhibitors in FRET format, confirmation, artefact control for selective VIM-2 inhibitor project, biochemical, epi-absorbance artifact exclusion. shares compounds with VIM-2 inh. purified VIM-2, CCF2 FRET substrate hydrolysis. inhibition, % at 5.6 µM. actives 23% (n = 1,300). AID 1857, 2009;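 active means inhibition above the mean of all tested compounds plus 3 SD, cut at about 19% in these data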
TEM-1 inh = TEM-1 serine beta-lactamase inhibitors, counter-screen for VIM-2 inhibitor project, biochemical, epi-absorbance, HTS; shares compounds with VIM-2 inh; Purified TEM-1, nitrocefin hydrolysis, epi-absorbance fluorescence; inhibition, % at 5.6 µM; actives 3% (n = 1,300);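 active means inhibition above that campaign's mean inhibition plus 3 SD, cut at about 0.46% in these data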
Target sequence (P62593 whole entry, looked up): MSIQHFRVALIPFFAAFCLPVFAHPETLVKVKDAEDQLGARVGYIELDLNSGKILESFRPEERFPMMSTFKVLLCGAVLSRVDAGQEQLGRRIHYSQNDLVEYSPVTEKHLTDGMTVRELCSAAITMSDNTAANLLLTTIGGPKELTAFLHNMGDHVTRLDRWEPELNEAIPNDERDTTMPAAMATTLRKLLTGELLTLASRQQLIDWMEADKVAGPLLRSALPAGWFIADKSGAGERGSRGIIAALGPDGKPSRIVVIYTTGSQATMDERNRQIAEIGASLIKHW
VIM-2 inh conf = VIM-2 metallo-beta-lactamase inhibitors, confirmation, biochemical, epi-absorbance, hits shared with IMP-1 screen; shares compounds with VIM-2 inh; purified VIM-2, nitrocefin hydrolysis; inhibition, % at 5.6 µM; actives 96% (n = 1,300);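 active means inhibition of the VIM-2 beta-lactamase enzyme above about 11% from the earlier first-round screen, limit read from the data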
Numbers stand for hits; – = inactive; · = not tested or not shown. Hits are enriched below; roughly 2.4% of the tested compounds scored in any of these assays.

SMILES	PfM18AAP inh	VIM-2 inh	sPLA2-III inh	IMP-1 inh-1	IMP-1 inh-2	VIM-2 FRET ctr	TEM-1 inh	VIM-2 inh conf
O=c1[nH]nc(-c2ccc(NCCO)c([N+](=O)[O-])c2)c2ccccc12	–	25	–	–	–	–	–	38
CCN(CC)CCNc1cc(C)c(C#N)c2nc3ccccc3n12	–	22	–	–	–	–	–	37
CC(Oc1ccc2c3c(c(=O)oc2c1)CCC3)C(=O)NC1CCN(Cc2ccccc2)CC1 (stereo not given)	–	22.3	–	–	–	–	–	31.4
COc1ccc2[nH]c(C(=O)O)c(CCN3C(=O)c4ccc(C(=O)O)cc4C3=O)c2c1	–	71	–	–	–	84	–	75
COc1ccc(OC)c(Nc2nc(NCCCN(C)C)nc(N)c2[N+](=O)[O-])c1	–	18.8	–	–	–	–	–	29.2
Oc1ccc2ccccc2c1-c1sc(Nc2ccccc2)n[n+]1-c1ccc(F)cc1	–	16.9	–	–	4.9	–	1.3	8.2
Nc1[nH]n(-c2ccccc2)c(=O)c1N=Nc1ccccc1[N+](=O)[O-]	–	–	–	–	·	·	·	·
CC(=O)Nc1ccc(Oc2nc(C(F)(F)F)nc3ccccc23)cc1	–	21.2	–	–	–	–	–	30.5
COc1ccc(CC(N)c2csc(NC(=O)c3cc(C(C)(C)C)oc3C)n2)cc1 (stereo not given)	·	·	–	·	·	·	·	·
CCCCN(CC)C(=O)c1cc2c(=O)n3cccc(C)c3nc2s1	–	12	–	–	–	–	–	19
Cc1ccc(-c2[nH]ncc2/C=N/n2c(COc3ccccc3)nc3ccccc3c2=O)cc1	–	–	–	–	·	·	·	·
Cn1c(C(=O)NCc2ccccn2)cc2c(=O)n(C)c3ccccc3c21	–	16	–	–	–	–	–	25
Cc1cc([N+](=O)[O-])nn1CC(=O)NCCCN1CCOCC1	–	–	–	–	·	·	·	·
COc1cnc(-c2ccccn2)nc1Oc1ccc(Cl)c2ccccc12	–	39.5	–	–	–	–	–	75.9
CCOc1ccc(-n2c(SCC(=O)Nc3cccc4ccccc34)nnc2-c2ccncc2)cc1	·	·	–	·	·	·	·	·
COc1ccc(N2CCN(C(=O)CCCn3c(=O)c4cccn4c4cccnc43)CC2)cc1	–	–	–	–	·	·	·	·
C=CCn1c2ccccc2c2nn(C)c(=S)nc21	–	13.8	–	–	–	–	–	17.4
CCN(CC)C(=O)C1=C(C)N(CCCN2CCCC2=O)C(=O)C(CC(=O)NC2CCCCC2)C1 (stereo not given)	·	·	–	·	·	·	·	·
CC(NC(=O)c1ccc(Cl)c(S(=O)(=O)NC2CC2)c1)c1ccco1 (stereo not given)	·	·	–	·	·	·	·	·
S=C(NCCN1CCOCC1)N/N=C/c1ccccc1	–	–	–	–	·	·	·	·
O=C(NNC(=S)Nc1ccccc1Cl)c1ccccc1	–	–	–	–	·	·	·	·
COc1cnc(-c2ccccn2)nc1Oc1ccc(F)cc1F	–	18.2	–	–	–	–	–	28.6
COC(=O)[C@]12C[C@H](CC(=O)NCCCN3CCCC3=O)C(=O)N(Cc3ccco3)C1=C[C@H](C1CCCC1)O[C@@H]2C	·	·	–	·	·	·	·	·
Cc1cc(OCC(=O)NCCN2CCOCC2)c2c(C)c(C)c(=O)oc2c1	–	19	–	–	–	–	–	29
O=C(Nc1cc(S(=O)(=O)N2CCOCC2)ccc1N1CCCC1)c1cc2c(s1)CCCC2	·	·	–	·	·	·	·	·
SMILES	PfM18AAP inh	VIM-2 inh	sPLA2-III inh	IMP-1 inh-1	IMP-1 inh-2	VIM-2 FRET ctr	TEM-1 inh	VIM-2 inh conf
Cc1c(C)c2ccc(OCC(=O)NCCCn3ccnc3)cc2oc1=O	–	21	–	–	–	–	–	32
Cc1c(O)ccc(-c2[nH]ncc2-c2nc3ccccc3s2)c1O	–	–	–	–	·	·	·	·
COC(=O)C1=CN(c2ccc(N3CCOCC3)cc2)C(N)=C(C#N)C1c1ccc(-c2ccccc2)cc1 (stereo not given)	·	·	–	·	·	·	·	·
Cc1nc2ncccn2c1-c1csc(Nc2ccc(S(N)(=O)=O)cc2)n1	–	16.7	–	–	–	–	–	27.9
CC1CCCN(c2c3c(nc4ccccc24)CCCC3)C1 (stereo not given)	–	13.2	–	–	–	–	–	20.6
S=C(Nc1ccc(Nc2ccccc2)cc1)NN1CCOCC1	–	–	–	–	·	·	·	·
c1ccc(-c2c[nH]c3ccc(OCCN4CCOCC4)c(-c4ccccc4)c23)cc1	·	·	–	·	·	·	·	·
CC(=O)c1c2c3c(cccc3n(C)c1=O)C(=O)c1ccccc1-2	–	22.4	·	–	–	–	–	29.7
O=C(NCCCc1ccccc1)O[C@@H]1CC[C@@]23CCCN2C(=O)CCC[C@H]3C1	·	·	–	·	·	·	·	·
COc1cccc(/C=C2\SC(=S)N(C(C(=O)O)c3ccccc3)C2=O)c1OC (stereo not given)	–	31.9	–	–	–	26.1	–	18.1
CN(C)S(=O)(=O)c1ccc(NC(=O)COc2ncnc3sccc23)cc1	–	21.8	–	–	–	–	–	–
COc1ccc([N+](=O)[O-])cc1NC(=O)CSc1nc(C)cc(C)n1	30	–	–	–	·	·	·	·
CCc1nnc2c(N(C)C)nc3ccccc3n12	–	16.3	–	–	–	–	–	31.2
Cc1cc(C)cc(NC(=O)NN2C(C)CCCC2C)c1 (stereo not given)	–	–	–	–	·	·	·	·
CSc1nc(NCCCN(C)C)c2c3c(sc2n1)CN(C)CC3	29	25	–	–	–	–	–	37
CC1(C)CC(=O)C2=C(C1)NC(SCC(=O)Nc1ccccc1)=C(C#N)C2c1ccco1 (stereo not given)	–	–	–	–	·	·	·	·
Cc1ccc(-c2c(C(=O)O)c(C(=O)O)c3n2CSC3)cc1	–	34	–	–	–	52	–	37
CSc1nc(C)c2c(n1)N(c1ccc(O)cc1)CC2	–	16	–	–	–	–	–	27
CN1CCN(C(=O)CSc2ccc(C(F)(F)F)cc2[N+](=O)[O-])CC1	–	13.2	–	–	–	–	–	38.5
Cc1ccc(C2NC(=S)N3C(c4ccc(C)cc4)NC(=S)N23)cc1 (stereo not given)	·	·	–	·	·	·	·	·
Cc1ccc(OCC(=O)N/N=C/c2ccc([N+](=O)[O-])o2)cc1	–	–	–	–	·	·	·	·
COCCCn1c(C(=O)NCCN2CCOCC2)cc2c(=O)n3ccccc3nc21	–	–	–	–	·	·	·	·
